What follows are molecules tested on MCF7 (assay: Anticancer activity against human MCF7 cells assessed as cell growth at 10^-5 M after 48 hrs by SRB assay). Settings: MCF7, 48 h, read-out: Activity.
Assay type: functional
Method in brief: (§1)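 NCI-60 single-dose screen at one concentration. Cells grown in RPMI 1640 with 5% FBS and 2 mM L-glutamine, plated at 5000–40,000 cells/well, and pre-incubated 24 h at 37 °C in 5% CO2 before DMSO-dissolved drug was added. Cells fixed with TCA, SRB-stained, absorbance read at 515 nm. Percent growth calculated against time-zero and untreated control plates.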
Molecule COc1cccc(-c2nc3sccn3c2-c2ccnc(NCCNC(=O)c3cc(C(F)(F)F)cc(C(F)(F)F)c3)n2)c1 has a growth at 10 µM of 72.5%.

What follows are molecules tested on CCRF-CEM (assay: Anticancer activity against human CCRF-CEM cells assessed as cell growth at 10^-5 M after 48 hrs by SRB assay). Settings: read-out: Activity.
Assay type: functional
Method in brief: as §1
COc1cccc(-c2nc3sccn3c2-c2ccnc(NCCNC(=O)c3cc(C(F)(F)F)cc(C(F)(F)F)c3)n2)c1 was tested, and the growth at 10 µM was 69.9%.

These molecules were tested on U-251 (assay: Anticancer activity against human U251 cells assessed as cell growth at 10^-5 M after 48 hrs by SRB assay). Settings: U-251, 48 h, read-out: Activity.
Assay type: functional
Method in brief: (§2)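 NCI-60 single-dose screen: cells in RPMI 1640 with 5% FBS and 2 mM L-glutamine, plated at 5000–40,000 cells/well by doubling time, and preincubated 24 h at 37 °C. Compound given at one concentration from DMSO stock. Cells TCA-fixed and SRB-stained, absorbance at 515 nm. Percent growth relative to time-zero and untreated controls; inhibition % = 100 − growth %.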
Molecule COc1cccc(-c2nc3sccn3c2-c2ccnc(NCCNC(=O)c3cc(C(F)(F)F)cc(C(F)(F)F)c3)n2)c1 has a growth at 10 µM of 92%.

The molecules below were run on Malme-3M (assay: Anticancer activity against human MALME-3M cells assessed as cell growth at 10^-5 M after 48 hrs by SRB assay). Settings: read-out: Activity.
Assay type: functional
Method in brief: as §1
For COc1cccc(-c2nc3sccn3c2-c2ccnc(NCCNC(=O)c3cc(C(F)(F)F)cc(C(F)(F)F)c3)n2)c1, the growth at 10 µM was 94.1%.

Each molecule was assayed on ACHN (assay: Anticancer activity against human ACHN cells assessed as cell growth at 10^-5 M after 48 hrs by SRB assay). Settings: read-out: Activity.
Assay type: functional
Method in brief: as §1
COc1cccc(-c2nc3sccn3c2-c2ccnc(NCCNC(=O)c3cc(C(F)(F)F)cc(C(F)(F)F)c3)n2)c1 gave a growth at 10 µM of 88.2%.

The molecules below were run on EKVX (assay: Anticancer activity against human EKVX cells assessed as cell growth at 10^-5 M after 48 hrs by SRB assay). Settings: read-out: Activity.
Assay type: functional
Method in brief: as §1
Work on COc1cccc(-c2nc3sccn3c2-c2ccnc(NCCNC(=O)c3cc(C(F)(F)F)cc(C(F)(F)F)c3)n2)c1 yielded a growth at 10 µM of 84.4%.

What follows are molecules tested on BT-549 (assay: Anticancer activity against human BT549 cells assessed as cell growth at 10^-5 M after 48 hrs by SRB assay). Settings: BT-549, 48 h, read-out: Activity.
Assay type: functional
Method in brief: as §1
In the case of COc1cccc(-c2nc3sccn3c2-c2ccnc(NCCNC(=O)c3cc(C(F)(F)F)cc(C(F)(F)F)c3)n2)c1, the growth at 10 µM is reported as 86.2%.

What follows are molecules tested on A498 (assay: Anticancer activity against human A498 cells assessed as cell growth at 10^-5 M after 48 hrs by SRB assay). Settings: A498, 48 h, read-out: Activity.
Assay type: functional
Method in brief: as §1
For COc1cccc(-c2nc3sccn3c2-c2ccnc(NCCNC(=O)c3cc(C(F)(F)F)cc(C(F)(F)F)c3)n2)c1, the growth at 10 µM was 95.6%.

The molecules below were run on NCI-H522 (assay: Anticancer activity against human NCI-H522 cells assessed as cell growth at 10^-5 M after 48 hrs by SRB assay). Settings: NCI-H522, 48 h, read-out: Activity.
Assay type: functional
Molecule COc1cccc(-c2nc3sccn3c2-c2ccnc(NCCNC(=O)c3cc(C(F)(F)F)cc(C(F)(F)F)c3)n2)c1 has a growth at 10 µM of 78.4%.

What follows are molecules tested on 786-0 (assay: Anticancer activity against human 786-0 cells assessed as cell growth at 10^-5 M after 48 hrs by SRB assay). Settings: 786-0, 48 h, read-out: Activity.
Assay type: functional
Method in brief: as §1
COc1cccc(-c2nc3sccn3c2-c2ccnc(NCCNC(=O)c3cc(C(F)(F)F)cc(C(F)(F)F)c3)n2)c1 gave a growth at 10 µM of 75.9%.

These molecules were tested on NCI-H226 (assay: Anticancer activity against human NCI-H226 cells assessed as cell growth at 10^-5 M after 48 hrs by SRB assay). Settings: NCI-H226, 48 h, read-out: Activity.
Assay type: functional
For COc1cccc(-c2nc3sccn3c2-c2ccnc(NCCNC(=O)c3cc(C(F)(F)F)cc(C(F)(F)F)c3)n2)c1, the growth at 10 µM was 102%.

These molecules were tested on SK-MEL-2 (assay: Anticancer activity against human SK-MEL-2 cells assessed as cell growth at 10^-5 M after 48 hrs by SRB assay). Settings: SK-MEL-2, 48 h, read-out: Activity.
Assay type: functional
COc1cccc(-c2nc3sccn3c2-c2ccnc(NCCNC(=O)c3cc(C(F)(F)F)cc(C(F)(F)F)c3)n2)c1 gave a growth at 10 µM of 81.8%.

Each molecule was assayed on SF-268 (assay: Anticancer activity against human SF268 cells assessed as cell growth at 10^-5 M after 48 hrs by SRB assay). Settings: SF-268, 48 h, read-out: Activity.
Assay type: functional
COc1cccc(-c2nc3sccn3c2-c2ccnc(NCCNC(=O)c3cc(C(F)(F)F)cc(C(F)(F)F)c3)n2)c1 was tested, and the growth at 10 µM was 82.5%.

Each molecule was assayed on RPMI-8226 (assay: Anticancer activity against human RPMI8226 cells assessed as cell growth at 10^-5 M after 48 hrs by SRB assay). Settings: RPMI-8226, 48 h, read-out: Activity.
Assay type: functional
COc1cccc(-c2nc3sccn3c2-c2ccnc(NCCNC(=O)c3cc(C(F)(F)F)cc(C(F)(F)F)c3)n2)c1 showed a growth at 10 µM of 50%.

The molecules below were run on MDA-MB-231 (assay: Anticancer activity against human MDA-MB-231 cells assessed as cell growth at 10^-5 M after 48 hrs by SRB assay). Settings: MDA-MB-231, 48 h, read-out: Activity.
Assay type: functional
Method in brief: as §1
Molecule COc1cccc(-c2nc3sccn3c2-c2ccnc(NCCNC(=O)c3cc(C(F)(F)F)cc(C(F)(F)F)c3)n2)c1 has a growth at 10 µM of 82.9%.

What follows are molecules tested on SF-539 (assay: Anticancer activity against human SF539 cells assessed as cell growth at 10^-5 M after 48 hrs by SRB assay). Settings: SF-539, 48 h, read-out: Activity.
Assay type: functional
Molecule COc1cccc(-c2nc3sccn3c2-c2ccnc(NCCNC(=O)c3cc(C(F)(F)F)cc(C(F)(F)F)c3)n2)c1 has a growth at 10 µM of 88.3%.

The molecules below were run on OVCAR-8 (assay: Anticancer activity against human OVCAR8 cells assessed as cell growth at 10^-5 M after 48 hrs by SRB assay). Settings: OVCAR-8, 48 h, read-out: Activity.
Assay type: functional
For COc1cccc(-c2nc3sccn3c2-c2ccnc(NCCNC(=O)c3cc(C(F)(F)F)cc(C(F)(F)F)c3)n2)c1, the growth at 10 µM was 82.4%.

Each molecule was assayed on OVCAR-5 (assay: Anticancer activity against human OVCAR5 cells assessed as cell growth at 10^-5 M after 48 hrs by SRB assay). Settings: OVCAR-5, 48 h, read-out: Activity.
Assay type: functional
In the case of COc1cccc(-c2nc3sccn3c2-c2ccnc(NCCNC(=O)c3cc(C(F)(F)F)cc(C(F)(F)F)c3)n2)c1, the growth at 10 µM is reported as 101%.

What follows are molecules tested on HOP-92 (assay: Anticancer activity against human HOP92 cells assessed as cell growth at 10^-5 M after 48 hrs by SRB assay). Settings: HOP-92, 48 h, read-out: Activity.
Assay type: functional
Method in brief: as §1
COc1cccc(-c2nc3sccn3c2-c2ccnc(NCCNC(=O)c3cc(C(F)(F)F)cc(C(F)(F)F)c3)n2)c1 was tested, and the growth at 10 µM was 38.5%.

Each molecule was assayed on UO-31 (assay: Anticancer activity against human UO31 cells assessed as cell growth at 10^-5 M after 48 hrs by SRB assay). Settings: UO-31, 48 h, read-out: Activity.
Assay type: functional
Method in brief: as §2
COc1cccc(-c2nc3sccn3c2-c2ccnc(NCCNC(=O)c3cc(C(F)(F)F)cc(C(F)(F)F)c3)n2)c1 showed a growth at 10 µM of 61.2%.

The molecules below were run on NCI-H322M (assay: Anticancer activity against human NCI-H322M cells assessed as cell growth at 10^-5 M after 48 hrs by SRB assay). Settings: read-out: Activity.
Assay type: functional
With COc1cccc(-c2nc3sccn3c2-c2ccnc(NCCNC(=O)c3cc(C(F)(F)F)cc(C(F)(F)F)c3)n2)c1 the growth at 10 µM was 95.5%.

The molecules below were run on OVCAR-3 (assay: Anticancer activity against human OVCAR3 cells assessed as cell growth at 10^-5 M after 48 hrs by SRB assay). Settings: OVCAR-3, 48 h, read-out: Activity.
Assay type: functional
In the case of COc1cccc(-c2nc3sccn3c2-c2ccnc(NCCNC(=O)c3cc(C(F)(F)F)cc(C(F)(F)F)c3)n2)c1, the growth at 10 µM is reported as 90.9%.

Each molecule was assayed on KM12 (assay: Anticancer activity against human KM12 cells assessed as cell growth at 10^-5 M after 48 hrs by SRB assay). Settings: KM12, 48 h, read-out: Activity.
Assay type: functional
Method in brief: as §1
Work on COc1cccc(-c2nc3sccn3c2-c2ccnc(NCCNC(=O)c3cc(C(F)(F)F)cc(C(F)(F)F)c3)n2)c1 yielded a growth at 10 µM of 79.4%.

These molecules were tested on SNB-75 (assay: Anticancer activity against human SNB75 cells assessed as cell growth at 10^-5 M after 48 hrs by SRB assay). Settings: SNB-75, 48 h, read-out: Activity.
Assay type: functional
Method in brief: as §2
For COc1cccc(-c2nc3sccn3c2-c2ccnc(NCCNC(=O)c3cc(C(F)(F)F)cc(C(F)(F)F)c3)n2)c1, the growth at 10 µM was 75.8%.

The molecules below were run on DU-145 (assay: Anticancer activity against human DU145 cells assessed as cell growth at 10^-5 M after 48 hrs by SRB assay). Settings: DU-145, 48 h, read-out: Activity.
Assay type: functional
Method in brief: as §1
COc1cccc(-c2nc3sccn3c2-c2ccnc(NCCNC(=O)c3cc(C(F)(F)F)cc(C(F)(F)F)c3)n2)c1 gave a growth at 10 µM of 94.4%.

The molecules below were run on LOX IMVI (assay: Anticancer activity against human LOXIMVI cells assessed as cell growth at 10^-5 M after 48 hrs by SRB assay). Settings: read-out: Activity.
Assay type: functional
Method in brief: as §1
Work on COc1cccc(-c2nc3sccn3c2-c2ccnc(NCCNC(=O)c3cc(C(F)(F)F)cc(C(F)(F)F)c3)n2)c1 yielded a growth at 10 µM of 92.5%.

What follows are molecules tested on HOP-62 (assay: Anticancer activity against human HOP62 cells assessed as cell growth at 10^-5 M after 48 hrs by SRB assay). Settings: HOP-62, 48 h, read-out: Activity.
Assay type: functional
Method in brief: as §1
With COc1cccc(-c2nc3sccn3c2-c2ccnc(NCCNC(=O)c3cc(C(F)(F)F)cc(C(F)(F)F)c3)n2)c1 the growth at 10 µM was 109%.

What follows are molecules tested on T47D (assay: Anticancer activity against human T47D cells assessed as cell growth at 10^-5 M after 48 hrs by SRB assay). Settings: read-out: Activity.
Assay type: functional
Method in brief: as §2
Work on COc1cccc(-c2nc3sccn3c2-c2ccnc(NCCNC(=O)c3cc(C(F)(F)F)cc(C(F)(F)F)c3)n2)c1 yielded a growth at 10 µM of 77%.

Each molecule was assayed on HCT-116 (assay: Anticancer activity against human HCT116 cells assessed as cell growth at 10^-5 M after 48 hrs by SRB assay). Settings: HCT-116, 48 h, read-out: Activity.
Assay type: functional
Method in brief: as §1
COc1cccc(-c2nc3sccn3c2-c2ccnc(NCCNC(=O)c3cc(C(F)(F)F)cc(C(F)(F)F)c3)n2)c1 was tested, and the growth at 10 µM was 69.1%.

Each molecule was assayed on HT-29 (assay: Anticancer activity against human HT-29 cells assessed as cell growth at 10^-5 M after 48 hrs by SRB assay). Settings: HT-29, 48 h, read-out: Activity.
Assay type: functional
Method in brief: as §1
COc1cccc(-c2nc3sccn3c2-c2ccnc(NCCNC(=O)c3cc(C(F)(F)F)cc(C(F)(F)F)c3)n2)c1 was tested, and the growth at 10 µM was 69.8%.

What follows are molecules tested on NCI-H23 (assay: Anticancer activity against human NCI-H23 cells assessed as cell growth at 10^-5 M after 48 hrs by SRB assay). Settings: NCI-H23, 48 h, read-out: Activity.
Assay type: functional
COc1cccc(-c2nc3sccn3c2-c2ccnc(NCCNC(=O)c3cc(C(F)(F)F)cc(C(F)(F)F)c3)n2)c1 gave a growth at 10 µM of 102%.

These molecules were tested on HCT-15 (assay: Anticancer activity against human HCT15 cells assessed as cell growth at 10^-5 M after 48 hrs by SRB assay). Settings: HCT-15, 48 h, read-out: Activity.
Assay type: functional
Method in brief: as §1
COc1cccc(-c2nc3sccn3c2-c2ccnc(NCCNC(=O)c3cc(C(F)(F)F)cc(C(F)(F)F)c3)n2)c1 showed a growth at 10 µM of 83.8%.

What follows are molecules tested on SK-OV-3 (assay: Anticancer activity against human SKOV3 cells assessed as cell growth at 10^-5 M after 48 hrs by SRB assay). Settings: SK-OV-3, 48 h, read-out: Activity.
Assay type: functional
COc1cccc(-c2nc3sccn3c2-c2ccnc(NCCNC(=O)c3cc(C(F)(F)F)cc(C(F)(F)F)c3)n2)c1 was tested, and the growth at 10 µM was 97%.
